Data as given in ChEMBL document CHEMBL1136943, “Nocathiacin analogs: Synthesis and antibacterial activity of novel water-soluble amides” (Bioorg Med Chem Lett, 2009).
Values after ≈ are worked out from the molar mass of the structure shown.

Tests used:
[1] = test system: Staphylococcus aureus; test: Antibacterial activity against Staphylococcus aureus MB2865 in liquid culture by turbidity method; type: functional
Summary of the method: (§1)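 MIC is the lowest concentration giving 100% inhibition of bacterial growth in liquid culture, read by turbidity.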

[2] = test system: Streptococcus pneumoniae; test: Antibacterial activity against Streptococcus pneumoniae CL2883 in liquid culture by turbidity method; type: functional; summary of the method: as §1
[3] = test system: Enterococcus faecalis; test: Antibacterial activity against Enterococcus faecalis C21560 in liquid culture by turbidity method; type: functional; summary of the method: as §1
[4] = Aqueous solubility by lyophilization solubility assay; type: physicochemical
Summary of the method: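 Amorphous powders from lyophilized material, as TFA salts; aqueous solubility measured by nephelometry.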

[5] = test system: Staphylococcus aureus; test: Antibacterial activity against Staphylococcus aureus infected in mouse model assessed as reduction of >= 2 log 10 cfu kidney burden; type: functional
Summary of the method: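 Systemic S. aureus infection mouse model (SATOA). Compounds were given iv; […]. Kidney bacterial burden (cfu) was compared with untreated control. ED99 is the dose giving a reduction of at least 2 log10 cfu in kidney burden.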

Structure (SMILES)	MIC [1] [µg/mL]	MIC [2] [µg/mL]	MIC [3] [µg/mL]	solubility [4] [µg/mL]	ED99 [5] [mg/kg]
CO/C(C)=C1/NC(=O)[C@H]([C@@H](C)O)NC(=O)c2csc(n2)-c2cc(O)c(-c3nc(C(=O)NCCCN4CCN(C)CC4)cs3)nc2-c2csc(n2)[C@@H]2COC(=O)c3c4c5c(cccc5n3O)COC(=O)[C@@H](O[C@H]3C[C@](C)(O)[C@H](N(C)C)[C@H](C)O3)[C@@H](OC4)[C@H](NC(=O)c3csc1n3)c1nc(cs1)C(=O)N2.O=C(O)C(F)(F)F	–	–	–	> 10000	–
CO/C(C)=C1/NC(=O)[C@H]([C@@H](C)O)NC(=O)c2csc(n2)-c2cc(O)c(-c3nc(C(=O)NCCN)cs3)nc2-c2csc(n2)[C@@H]2COC(=O)c3c4c5c(cccc5n3O)COC(=O)[C@@H](O[C@H]3C[C@](C)(O)[C@H](N(C)C)[C@H](C)O3)[C@@H](OC4)[C@H](NC(=O)c3csc1n3)c1nc(cs1)C(=O)N2.O=C(O)C(F)(F)F	–	–	–	> 10000	–
CO/C(C)=C1/NC(=O)[C@H]([C@@H](C)O)NC(=O)c2csc(n2)-c2cc(O)c(-c3nc(C(=O)NCCNC(=O)c4cc(O)cc(O)c4)cs3)nc2-c2csc(n2)[C@@H]2COC(=O)c3c4c5c(cccc5n3O)COC(=O)[C@@H](O[C@H]3C[C@](C)(O)[C@H](N(C)C)[C@H](C)O3)[C@@H](OC4)[C@H](NC(=O)c3csc1n3)c1nc(cs1)C(=O)N2	> 1	–	> 1	–	–
C=C(NC(=O)c1csc(-c2nc3c(cc2O)-c2nc(cs2)C(=O)N[C@@H]([C@@H](C)O)C(=O)N/C(=C(\C)OC)c2nc(cs2)C(=O)N[C@@H]2c4nc(cs4)C(=O)N[C@@H](COC(=O)c4c5c6c(cccc6n4O)COC(=O)[C@@H](O[C@H]4C[C@](C)(O)[C@H](N(C)C)[C@H](C)O4)[C@H]2OC5)c2nc-3cs2)n1)C(N)=O.O=C(O)C(F)(F)F [NOCATHIACIN I]	–	–	–	340	–
CO/C(C)=C1/NC(=O)[C@H]([C@@H](C)O)NC(=O)c2csc(n2)-c2cc(O)c(-c3nc(C(=O)NCCNC(N)=O)cs3)nc2-c2csc(n2)[C@@H]2COC(=O)c3c4c5c(cccc5n3O)COC(=O)[C@@H](O[C@H]3C[C@](C)(O)[C@H](N(C)C)[C@H](C)O3)[C@@H](OC4)[C@H](NC(=O)c3csc1n3)c1nc(cs1)C(=O)N2	0.06 (≈ 0.0412 µM)	0.0075 (≈ 0.00516 µM)	0.5 (≈ 0.344 µM)	–	–
CO/C(C)=C1/NC(=O)[C@H]([C@@H](C)O)NC(=O)c2csc(n2)-c2cc(O)c(-c3nc(C(=O)NCCNCC(O)CO)cs3)nc2-c2csc(n2)[C@@H]2COC(=O)c3c4c5c(cccc5n3O)COC(=O)[C@@H](O[C@H]3C[C@](C)(O)[C@H](N(C)C)[C@H](C)O3)[C@@H](OC4)[C@H](NC(=O)c3csc1n3)c1nc(cs1)C(=O)N2 (stereo not given in full)	0.5 (≈ 0.337 µM)	0.125 (≈ 0.0841 µM)	2 (≈ 1.35 µM)	–	–
CO/C(C)=C1/NC(=O)[C@H]([C@@H](C)O)NC(=O)c2csc(n2)-c2cc(O)c(-c3nc(C(=O)N4CCN(CC(=O)N(C)C)CC4)cs3)nc2-c2csc(n2)[C@@H]2COC(=O)c3c4c5c(cccc5n3O)COC(=O)[C@@H](O[C@H]3C[C@](C)(O)[C@H](N(C)C)[C@H](C)O3)[C@@H](OC4)[C@H](NC(=O)c3csc1n3)c1nc(cs1)C(=O)N2	0.12 (≈ 0.0788 µM)	0.0038 (≈ 0.0025 µM)	0.25 (≈ 0.164 µM)	–	–
CO/C(C)=C1/NC(=O)[C@H]([C@@H](C)O)NC(=O)c2csc(n2)-c2cc(O)c(-c3nc(C(=O)NCCNC(=O)CN(C)C)cs3)nc2-c2csc(n2)[C@@H]2COC(=O)c3c4c5c(cccc5n3O)COC(=O)[C@@H](O[C@H]3C[C@](C)(O)[C@H](N(C)C)[C@H](C)O3)[C@@H](OC4)[C@H](NC(=O)c3csc1n3)c1nc(cs1)C(=O)N2.O=C(O)C(F)(F)F	–	–	–	> 10000	–
CO/C(C)=C1/NC(=O)[C@H]([C@@H](C)O)NC(=O)c2csc(n2)-c2cc(O)c(-c3nc(C(=O)NCC(=O)N4CCN(C)CC4)cs3)nc2-c2csc(n2)[C@@H]2COC(=O)c3c4c5c(cccc5n3O)COC(=O)[C@@H](O[C@H]3C[C@](C)(O)[C@H](N(C)C)[C@H](C)O3)[C@@H](OC4)[C@H](NC(=O)c3csc1n3)c1nc(cs1)C(=O)N2.O=C(O)C(F)(F)F	–	–	–	> 10000	–
CO/C(C)=C1/NC(=O)[C@H]([C@@H](C)O)NC(=O)c2csc(n2)-c2cc(O)c(-c3nc(C(=O)NCCCN4CCOCC4)cs3)nc2-c2csc(n2)[C@@H]2COC(=O)c3c4c5c(cccc5n3O)COC(=O)[C@@H](O[C@H]3C[C@](C)(O)[C@H](N(C)C)[C@H](C)O3)[C@@H](OC4)[C@H](NC(=O)c3csc1n3)c1nc(cs1)C(=O)N2.O=C(O)C(F)(F)F	–	–	–	> 10000	–
CO/C(C)=C1/NC(=O)[C@H]([C@@H](C)O)NC(=O)c2csc(n2)-c2cc(O)c(-c3nc(C(=O)NCCNC(=O)CN4CCOCC4)cs3)nc2-c2csc(n2)[C@@H]2COC(=O)c3c4c5c(cccc5n3O)COC(=O)[C@@H](O[C@H]3C[C@](C)(O)[C@H](N(C)C)[C@H](C)O3)[C@@H](OC4)[C@H](NC(=O)c3csc1n3)c1nc(cs1)C(=O)N2.O=C(O)C(F)(F)F	–	–	–	> 10000	–
CO/C(C)=C1/NC(=O)[C@H]([C@@H](C)O)NC(=O)c2csc(n2)-c2cc(O)c(-c3nc(C(=O)NCC(=O)N4CCN(C)CC4)cs3)nc2-c2csc(n2)[C@@H]2COC(=O)c3c4c5c(cccc5n3O)COC(=O)[C@@H](O[C@H]3C[C@](C)(O)[C@H](N(C)C)[C@H](C)O3)[C@@H](OC4)[C@H](NC(=O)c3csc1n3)c1nc(cs1)C(=O)N2	0.0038 (≈ 0.00252 µM)	0.00048 (≈ 0.000318 µM)	0.03 (≈ 0.0199 µM)	–	0.13
CO/C(C)=C1/NC(=O)[C@H]([C@@H](C)O)NC(=O)c2csc(n2)-c2cc(O)c(-c3nc(C(=O)NCCCN(C)C)cs3)nc2-c2csc(n2)[C@@H]2COC(=O)c3c4c5c(cccc5n3O)COC(=O)[C@@H](O[C@H]3C[C@](C)(O)[C@H](N(C)C)[C@H](C)O3)[C@@H](OC4)[C@H](NC(=O)c3csc1n3)c1nc(cs1)C(=O)N2	0.06 (≈ 0.0413 µM)	0.00095 (≈ 0.000654 µM)	0.12 (≈ 0.0826 µM)	–	>0.5

Further lines, with some results ahead:

MIC [1] [µg/mL]	MIC [2] [µg/mL]	MIC [3] [µg/mL]	solubility [4] [µg/mL]	Structure (SMILES)	ED99 [5] [mg/kg]
0.5 (≈ 0.354 µM)	0.06 (≈ 0.0425 µM)	2 (≈ 1.42 µM)	–	CO/C(C)=C1/NC(=O)[C@H]([C@@H](C)O)NC(=O)c2csc(n2)-c2cc(O)c(-c3nc(C(=O)NCCN)cs3)nc2-c2csc(n2)[C@@H]2COC(=O)c3c4c5c(cccc5n3O)COC(=O)[C@@H](O[C@H]3C[C@](C)(O)[C@H](N(C)C)[C@H](C)O3)[C@@H](OC4)[C@H](NC(=O)c3csc1n3)c1nc(cs1)C(=O)N2	–
–	–	–	> 10000	CO/C(C)=C1/NC(=O)[C@H]([C@@H](C)O)NC(=O)c2csc(n2)-c2cc(O)c(-c3nc(C(=O)N4CCN(CC(=O)N(C)C)CC4)cs3)nc2-c2csc(n2)[C@@H]2COC(=O)c3c4c5c(cccc5n3O)COC(=O)[C@@H](O[C@H]3C[C@](C)(O)[C@H](N(C)C)[C@H](C)O3)[C@@H](OC4)[C@H](NC(=O)c3csc1n3)c1nc(cs1)C(=O)N2.O=C(O)C(F)(F)F	–
–	–	–	> 10000	CO/C(C)=C1/NC(=O)[C@H]([C@@H](C)O)NC(=O)c2csc(n2)-c2cc(O)c(-c3nc(C(=O)N(C)CCN(C)C)cs3)nc2-c2csc(n2)[C@@H]2COC(=O)c3c4c5c(cccc5n3O)COC(=O)[C@@H](O[C@H]3C[C@](C)(O)[C@H](N(C)C)[C@H](C)O3)[C@@H](OC4)[C@H](NC(=O)c3csc1n3)c1nc(cs1)C(=O)N2.O=C(O)C(F)(F)F	–
0.06 (≈ 0.0413 µM)	0.0038 (≈ 0.00261 µM)	0.12 (≈ 0.0826 µM)	–	CO/C(C)=C1/NC(=O)[C@H]([C@@H](C)O)NC(=O)c2csc(n2)-c2cc(O)c(-c3nc(C(=O)N(C)CCN(C)C)cs3)nc2-c2csc(n2)[C@@H]2COC(=O)c3c4c5c(cccc5n3O)COC(=O)[C@@H](O[C@H]3C[C@](C)(O)[C@H](N(C)C)[C@H](C)O3)[C@@H](OC4)[C@H](NC(=O)c3csc1n3)c1nc(cs1)C(=O)N2	>0.5
–	–	–	> 10000	CO/C(C)=C1/NC(=O)[C@H]([C@@H](C)O)NC(=O)c2csc(n2)-c2cc(O)c(-c3nc(C(=O)NCCN(C)C)cs3)nc2-c2csc(n2)[C@@H]2COC(=O)c3c4c5c(cccc5n3O)COC(=O)[C@@H](O[C@H]3C[C@](C)(O)[C@H](N(C)C)[C@H](C)O3)[C@@H](OC4)[C@H](NC(=O)c3csc1n3)c1nc(cs1)C(=O)N2.O=C(O)C(F)(F)F	–
–	–	–	> 10000	CO/C(C)=C1/NC(=O)[C@H]([C@@H](C)O)NC(=O)c2csc(n2)-c2cc(O)c(-c3nc(C(=O)N4CCN(C)CC4)cs3)nc2-c2csc(n2)[C@@H]2COC(=O)c3c4c5c(cccc5n3O)COC(=O)[C@@H](O[C@H]3C[C@](C)(O)[C@H](N(C)C)[C@H](C)O3)[C@@H](OC4)[C@H](NC(=O)c3csc1n3)c1nc(cs1)C(=O)N2.O=C(O)C(F)(F)F	–
–	–	–	< 10000	CO/C(C)=C1/NC(=O)[C@H]([C@@H](C)O)NC(=O)c2csc(n2)-c2cc(O)c(-c3nc(C(=O)NCCNC(N)=O)cs3)nc2-c2csc(n2)[C@@H]2COC(=O)c3c4c5c(cccc5n3O)COC(=O)[C@@H](O[C@H]3C[C@](C)(O)[C@H](N(C)C)[C@H](C)O3)[C@@H](OC4)[C@H](NC(=O)c3csc1n3)c1nc(cs1)C(=O)N2.O=C(O)C(F)(F)F	–
–	–	–	10000	CO/C(C)=C1/NC(=O)[C@H]([C@@H](C)O)NC(=O)c2csc(n2)-c2cc(O)c(-c3nc(C(=O)NCCNCC(O)CO)cs3)nc2-c2csc(n2)[C@@H]2COC(=O)c3c4c5c(cccc5n3O)COC(=O)[C@@H](O[C@H]3C[C@](C)(O)[C@H](N(C)C)[C@H](C)O3)[C@@H](OC4)[C@H](NC(=O)c3csc1n3)c1nc(cs1)C(=O)N2.O=C(O)C(F)(F)F (stereo not given in full)	–
–	–	–	> 10000	CO/C(C)=C1/NC(=O)[C@H]([C@@H](C)O)NC(=O)c2csc(n2)-c2cc(O)c(-c3nc(C(=O)NCCCN(C)C)cs3)nc2-c2csc(n2)[C@@H]2COC(=O)c3c4c5c(cccc5n3O)COC(=O)[C@@H](O[C@H]3C[C@](C)(O)[C@H](N(C)C)[C@H](C)O3)[C@@H](OC4)[C@H](NC(=O)c3csc1n3)c1nc(cs1)C(=O)N2.O=C(O)C(F)(F)F	–
